Laboratory results taken from ChEMBL document CHEMBL1143585, “Synthesis of some cryptolepine analogues, assessment of their antimalarial and cytotoxic activities, and consideration of their antimalarial mode of action” (J Med Chem, 2005).

How the values were obtained:
MAC15A [1] = test: Ratio of cytotoxic to that of antiplasmodial activity was determined; assay type: functional, Mus musculus
MAC15A [2] = test: Cytotoxicity against MAC15A mouse adenocarcinomas of the colon cells; assay type: functional, cell-based
Method in brief: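 MTT assay. MAC15A cells were seeded at 2 × 10^3 per well and attached overnight at 37 °C, 5% CO2. Drugs were dissolved in DMSO and diluted in medium (max 0.1% DMSO), eight wells per concentration, 96 h exposure. MTT (0.5 mg/mL) was then added for 24 h. Formazan was dissolved in DMSO and read at 550 nm. Survival is relative to vehicle control; IC50 from triplicate experiments.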

Plasmodium falciparum [3] = test: In vitro antiplasmodial activity for Plasmodium falciparum; assay type: functional, organism-based
Method in brief: (§1)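 P. falciparum K1 ring-stage cultures in human A+ erythrocytes (RPMI 1640, A+ serum, glucose), at 2.5% hematocrit and 1% parasitemia. Two-fold serial dilutions in duplicate, final DMSO ≤0.5%. Incubated 48 h at 37 °C under 93% N2/3% O2/4% CO2. Growth read as parasite lactate dehydrogenase activity (APAD/NBT, 550 nm). IC50 by linear regression; at least three separate determinations.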

Plasmodium falciparum [4] = test: […] accumulation into acidic parasitic food vacuole at pH=5.5; assay type: functional
Plasmodium falciparum [5] = test: Normalized IC50 as product of antiplasmodial IC50 and vacuolar accumulation IC50; assay type: functional, organism-based
[6] = biological target: T1, Histidine-rich protein PFHRP-II (Plasmodium falciparum) (UniProt P05227); test: Antiplasmodial activity as IC50 against Beta-hematin formation; assay type: functional
T1 sequence (whole entry): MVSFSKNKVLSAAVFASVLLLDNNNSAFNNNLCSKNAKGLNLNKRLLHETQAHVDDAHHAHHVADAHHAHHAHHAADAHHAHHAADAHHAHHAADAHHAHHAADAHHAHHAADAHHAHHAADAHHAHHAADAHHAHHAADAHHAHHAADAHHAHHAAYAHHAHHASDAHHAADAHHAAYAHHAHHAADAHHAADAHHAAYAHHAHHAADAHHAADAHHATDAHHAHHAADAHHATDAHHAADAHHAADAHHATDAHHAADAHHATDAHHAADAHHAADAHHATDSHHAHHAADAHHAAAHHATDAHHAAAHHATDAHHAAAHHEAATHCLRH
Method in brief: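 β-Hematin inhibition (BHIA) assay: hemin (0.4 µmol/well) in DMSO with compound at 0.25–2 (or 4) molar equivalents to hemin, in triplicate. Final DMSO was 25%. Formation started with 8 M acetate buffer pH 5.0, then 37 °C for 18 h. The centrifuged pellet was dissolved in 0.1 M NaOH and read at 405 nm. BHIA50 is the drug equivalents relative to hemin giving 50% inhibition.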

[7] = Ionization constant for the compound; assay type: physicochemical
Mus musculus [8] = species on record: Mus musculus; test: Mean survival time taken as number of days before illness due to Plasmodium berghei in untreated mice (Mus musculus); assay type: functional
Method in brief: (§2)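 Peters' 4-day suppressive test in female BALB/c mice (18-20 g), five per group. Each mouse got 1 × 10^7 P. berghei ANKA-infected erythrocytes iv. Drug was given ip in 0.2 mL daily for 4 consecutive days. Survival time was the number of days before signs of malaria illness, compared with untreated infected controls.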

Mus musculus [9] = test: In vivo antimalarial activity of compound against Plasmodium berghei was determined as suppression of parasitemia in mice (Mus musculus) at 25 mg/kg treated for 4 days; assay type: functional
Method in brief: (§3)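 Peters 4-day suppressive test in female BALB/c mice (18–20 g), five per group. Mice were infected iv with 1 × 10^7 P. berghei ANKA-infected erythrocytes. Drug was given ip daily for four consecutive days. Blood smears were taken on day 5, and % parasitemia suppression was calculated against untreated infected controls. Survival was recorded as days until signs of malaria illness.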

Mus musculus [10] = test: Mean survival time taken as number of days before illness due to Plasmodium berghei when mice (Mus musculus) treated with 25 mg/kg dose for 4 days; assay type: functional; method in brief: as §2
Mus musculus [11] = test: In vivo antimalarial activity of compound against Plasmodium berghei in mice (Mus musculus) at dose of 25 mg/kg treated for 4 days; assay type: functional; method in brief: as §3
Plasmodium falciparum [12] = test: In vitro antiplasmodial concentration against multidrug-resistant Plasmodium falciparum K1; assay type: functional, organism-based; method in brief: as §1
Plasmodium falciparum [13] = test: […] accumulation into acidic parasitic food vacuole (pH=5.5) relative to Cryptolepine; assay type: functional
Method in brief: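 Calculated from each compound's spectrophotometric pKa via a pH-trapping equation, assuming food-vacuole pH 5.5 and external pH 7.4. The result is expressed relative to cryptolepine's ratio. pKa came from UV spectra (0.05 mg mL-1) in at least seven buffers of pH 5.8–13.0, plus 0.1 M NaOH and 0.1 M HCl. pKa was taken as the midpoint of the λmax absorbance plot. Two experiments per compound.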

Mus musculus [14] = test: Mean survival time taken as number of days before illness due to Plasmodium berghei when mice (Mus musculus) treated with 50 mg/kg dose for 4 days; assay type: functional; method in brief: as §2
Mus musculus [15] = test: In vivo antimalarial activity of compound against Plasmodium berghei in mice (Mus musculus) at dose of 50 mg/kg treated for 4 days; assay type: functional
Mus musculus [16] = test: In vivo antimalarial activity of compound against Plasmodium berghei was determined as suppression of parasitemia in mice (Mus musculus) at 50 mg/kg treated for 4 days; assay type: functional

Row | SMILES | Ratio (MAC15A [1]) | IC50 (MAC15A [2]; Mus musculus, MAC15A) [nM] | IC50 (Plasmodium falciparum [3]; Plasmodium falciparum) [nM] | Vascular accumulation ratio (Plasmodium falciparum [4]) | IC50 (Plasmodium falciparum [5]) [nM] | BHIA50 [6] | pKa [7] | Mean survival time (Mus musculus [8]) [days] | other results
1 | C[n+]1c2c(Cl)cccc2cc2[nH]c3ccccc3c21.[Cl-] | 0.76 | 3540 | 4690 |  |  |  |  |  | 
2 | Cc1ccc2cc3[nH]c4ccccc4c3[n+](C)c2c1.[Cl-] | 23.6 | 3510 | 149 |  |  |  |  |  | 
3 | C[n+]1c2ccccc2cc2[nH]c3c([N+](=O)[O-])cc([N+](=O)[O-])cc3c21.[Cl-] |  |  |  | 0.813 | 6.5 | 0.92 | 6.4 |  | 
4 | C[n+]1c2ccccc2cc2[nH]c3c([N+](=O)[O-])cccc3c21.[Cl-] |  |  |  | 78.94 | 6850 | 0.84 | 9.6 |  | 
5 | C[n+]1c2ccccc2cc2[nH]c3ccccc3c21.O=S(=O)([O-])O |  |  |  | 79.43 |  | 1.64 | 11.8 |  | 
6 | C[n+]1c2ccc(Cl)cc2cc2[nH]c3ccc(Br)cc3c21.[Cl-] | 57.7 | 1730 | 30 |  |  |  |  | 11.8 | Suppression of parasitemia (Mus musculus [9]): 91.85%; Mean survival time (Mus musculus [10]): 15.4 days; Parasitemia (Mus musculus [11]): 0.97%
7 | C[n+]1c2ccc(F)cc2cc2[nH]c3ccc(Br)cc3c21.[Cl-] | 21.4 | 1350 | 63 |  |  |  |  |  | 
8 | C[n+]1c2ccccc2cc2[nH]c3cc(Cl)ccc3c21.[Cl-] | <8.15 |  |  |  |  |  |  |  | IC50 (MAC15A [2]; mac15a): 8150 nM; IC50 (Plasmodium falciparum [3]): > 1000 nM
9 | C[n+]1c2ccc(F)cc2cc2[nH]c3ccccc3c21.[Cl-] | 3.96 | 4790 | 1210 | 79.41 | 1210 | 1.24 | 11.2 | 5 | IC50 (Plasmodium falciparum [12]): 1210 nM; Ratio (Plasmodium falciparum [13]): 1; Mean survival time (Mus musculus [14]): 5 days; Parasitemia (Mus musculus [15]): 5.98%; Suppression of parasitemia (Mus musculus [16]): 55.1%
10 | COc1ccc2c(c1)cc1[nH]c3ccccc3c1[n+]2C.[Cl-] | 4.54 | 4310 | 950 | 79.43 | 950 | 1.96 | 11.4 | 5 | IC50 (Plasmodium falciparum [12]): 950 nM; Ratio (Plasmodium falciparum [13]): 1; Mean survival time (Mus musculus [14]): 5 days; Parasitemia (Mus musculus [15]): 12.08%; Suppression of parasitemia (Mus musculus [16]): 9.3%
11 | C[n+]1c2cc(Cl)ccc2cc2[nH]c3ccccc3c21.[Cl-] | 3.9 | 1750 | 448 |  |  |  |  |  | 
12 | C[n+]1c2ccc(Br)cc2cc2[nH]c3ccc([N+](=O)[O-])cc3c21.[Cl-] | 14.7 | 1030 | 70 |  |  |  |  | 6.4 | Suppression of parasitemia (Mus musculus [9]): 90.75%; Mean survival time (Mus musculus [10]): 13 days; Parasitemia (Mus musculus [11]): 1.34%
